# Screening data (PubChem BioAssay)
# This is a sample that favours compounds with a hit; in the whole collection about 3.3% have one here.
# STAT3 activator = IL-6 driven STAT3 reporter potentiators, primary screen, U3A cells, luciferase, luminescence, MLSCN library; 190,000 compounds, 0.91% hits; activation (% of control), % at 5.6 µM; IL-6 STAT3-luciferase reporter; 100% = signal with IL-6 EC80 alone;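 active = activation above the screen-wide mean of compound activation plus 3 SD, cut at about 130% in these data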
#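 Test system: STAT3-luciferase reporter U3A cells; Detection: reporter luminescence signal; Times: 1 h compound pre-exposure, 6 h IL-6 stimulation, 37 °C; Benchmarks: IL-6-only high control; Also added: IL-6 stimulus at 33 ng/mL final.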
# FXN GAA850 act = FXN promoter activators, primary screen, cell-based, luciferase luminescence, HEK293 lucGAA850; HEK293 lucGAA850 FXN promoter luciferase reporter, 24 h; percent of 10 µM SAHA response; activation, % at 6 µM; 360,000 compounds, 0.56% hits;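 active = activation above the average of all compounds screened plus 3 SD, cutoff fixed separately per campaign, cut at about 7.5% in these data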
# AHR activator = AHR activators, primary screen, cell-based, luminescence, luciferase reporter, human | Aryl hydrocarbon receptor (Homo sapiens), P35869 | AHR-responsive luciferase reporter cells | activation, % at 5 µM | 320,000 compounds, 2.5% hits; in the data active = activation above about 47%
# ABCB6 inh MLPCN = ABCB6 transporter inhibitors, primary screen, K562-ABCB6 cells, flow cytometry, MLPCN library | fluorescence ratio to DMSO, % at 10 µM | ATP-binding cassette sub-family B member 6 (Homo sapiens), Q9NP58 | AID 602162, 2011 | K562-ABCB6 porphyrin accumulation, 1 h; stronger effect = lower value | 360,000 compounds, 0.19% hits;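 active = fluorescence ratio to DMSO below 75%, the collection mean minus 3 SD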;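 note: signal is porphyrin accumulated inside mitochondria; lower ratio means ABCB6 inhibition with less porphyrin fluorescence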
# Target sequence (Q9NP58 whole entry, looked up): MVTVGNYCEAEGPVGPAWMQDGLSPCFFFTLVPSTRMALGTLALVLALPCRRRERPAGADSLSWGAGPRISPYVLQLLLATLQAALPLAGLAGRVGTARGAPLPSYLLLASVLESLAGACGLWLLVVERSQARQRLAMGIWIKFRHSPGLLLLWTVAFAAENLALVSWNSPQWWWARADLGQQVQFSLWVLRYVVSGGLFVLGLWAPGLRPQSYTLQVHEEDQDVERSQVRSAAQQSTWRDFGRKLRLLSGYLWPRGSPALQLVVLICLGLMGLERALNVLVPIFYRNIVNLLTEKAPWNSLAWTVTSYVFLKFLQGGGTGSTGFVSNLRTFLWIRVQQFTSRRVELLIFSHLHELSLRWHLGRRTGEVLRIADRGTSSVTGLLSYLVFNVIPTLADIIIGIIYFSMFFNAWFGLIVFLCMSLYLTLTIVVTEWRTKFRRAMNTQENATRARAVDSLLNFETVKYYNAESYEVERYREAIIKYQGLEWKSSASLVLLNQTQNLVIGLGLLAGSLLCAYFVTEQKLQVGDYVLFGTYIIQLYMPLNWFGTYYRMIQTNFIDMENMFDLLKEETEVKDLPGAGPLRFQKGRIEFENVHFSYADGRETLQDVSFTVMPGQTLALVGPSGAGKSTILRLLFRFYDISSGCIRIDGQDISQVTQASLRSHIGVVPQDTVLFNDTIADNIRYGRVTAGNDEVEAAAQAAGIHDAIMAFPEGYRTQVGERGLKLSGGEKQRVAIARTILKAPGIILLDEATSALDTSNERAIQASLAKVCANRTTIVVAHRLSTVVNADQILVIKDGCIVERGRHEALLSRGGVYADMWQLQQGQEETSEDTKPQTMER
# AHR act confirm = AHR activators, confirmation, cell-based, luminescence, luciferase reporter, human; shares compounds with AHR activator; human cells, AHR-responsive luciferase reporter; activation, % at 9 µM; 2,300 compounds, 87% hits; in the data active = activation above about 49%;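 note: HepG2 hepatoma cells carrying a DRE-driven firefly luciferase reporter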
# PXR counter = human PXR activators, counter-screen for AHR activator project, cell-based, luciferase luminescence; activation, % at 11.6 µM; 2,300 compounds, 88% hits; cell-based PXR reporter; shares compounds with AHR activator; AID 434939, 2010; in the data active = activation above about 11%;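 note: human hepatoma DPX-2 cells expressing full-length human PXR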
# Hits are given with their value; - = inactive; . = not tested or not shown.
SMILES,STAT3 activator,FXN GAA850 act,AHR activator,ABCB6 inh MLPCN,AHR act confirm,PXR counter
O=C(N/N=C/c1ccc2cccc(OCc3ccccc3)c2n1)c1ccc(Cl)cc1,-,-,99,-,70,13
O=C(CSc1nc2ccccc2c2nc3ccccc3n12)NCc1ccco1,-,-,79.5,-,49.8,47.8
CCCCN(C)CCNC(=O)c1cc2c(-c3cccc(OC)c3)nn(C)c2s1,.,-,-,-,.,.
O=C(CNC(=O)c1ccc(Cl)cc1Cl)OCN1C(=O)c2ccccc2C1=O,.,-,-,-,.,.
CCO[C@@H]1OC(C(=O)NCc2nc3ccccc3[nH]2)=C[C@H](c2coc3ccccc3c2=O)[C@H]1CCCO,.,-,-,-,.,.
O=C(N=Nc1c(O)[nH]c2ccccc12)c1ccc2c(c1)OCO2,-,-,95.0,-,65.3,20.7
CCC(C)[C@H](NC(=O)OC(C)(C)C)C(=O)N/N=C/c1cccc2nccnc12 (stereo partly drawn),-,-,-,-,.,.
Cn1c(N=Nc2ccccc2)nc2ccccc21,-,-,138.2,-,97.7,-
O=C(Nc1ccc(Br)cc1)c1cccc(-n2cnnn2)c1,.,-,90.6,-,103.3,29.1
COc1cc(/C=N/NC(=O)C(Cc2c[nH]c3ccccc23)NC(=O)OCC(C)C)cc([N+](=O)[O-])c1O (stereo not drawn),-,-,-,-,.,.
COc1ccc(NC(=S)N(CCc2c(C)[nH]c3ccc(C)cc23)Cc2ccco2)cc1,-,-,100.5,-,84.3,110.6
Cc1cc(-c2onc(C)c2C(=O)Nc2ccc(C(F)(F)F)cc2)no1,.,-,84,-,95,39
Cc1ccccc1OCC(=O)N/N=C/c1ccccn1,-,-,81,-,-,-
COc1cc2ccccc2cc1C(=O)Nc1ccc(C)cc1,.,-,83.2,-,92.1,.
Cc1c(C(=O)Nc2cccc(Cl)c2)c2ccccn2c1CCc1ccncc1,-,-,.,-,.,.
COc1cc(C(=O)NCCC2=CCCCC2)ccc1OCc1c(C)noc1C,.,-,-,-,.,.
Cc1cnc(NC(=O)c2c(Cl)cnn2C)s1,.,-,88.2,-,93.0,.
N#CC1=C(N)Oc2n[nH]c(-c3ccc(F)cc3)c2C1c1ccncc1 (stereo not drawn),-,-,106,-,103,18
C#Cc1ccc2c(c1)COc1c3ccccc3nn1-2,.,-,88,-,62,25
N/C(=N\OC(=O)c1ccc(Cl)c(Cl)c1)c1cccnc1,-,-,79.8,-,79.6,13.8
Cc1ccc(NC(=O)Nc2cnc3ccccc3c2)cc1,-,-,93.2,-,103.5,22.3
COCCNc1ncnc2c1ncn2[C@H]1CN(Cc2ccc(F)cc2)C[C@@H](CO)O1,.,-,.,-,.,.
COc1cccc(/C=N/N2CCN(C3c4ccccc4-c4ccccc43)CC2)c1O,.,-,-,-,.,.
COc1ccc(C2=Nn3c(nnc3-c3ccccn3)SC2)cc1OC,-,-,-,-,.,.
Brc1ccc(C2Nc3cccc4cccc(c34)N2)cc1,.,-,.,-,.,.
SMILES,STAT3 activator,FXN GAA850 act,AHR activator,ABCB6 inh MLPCN,AHR act confirm,PXR counter
O=C(Nc1ccccc1C(=O)O)c1ccc2ccccc2n1,-,-,93.3,-,130.3,32.1
Nc1c2nc(-c3ccccc3Cl)[nH]c(=O)c2nc(=O)n1-c1ccccc1,.,-,86.8,-,94.7,19.3
O=C(Nc1nc2ccccc2[nH]1)c1ccc(F)cc1,-,-,-,-,.,.
c1ccc(-c2cccs2)nc1,.,-,-,-,.,.
Cc1ccc(NC(=O)c2ccc(Cl)c(NC(=O)c3cccs3)c2)cc1,.,-,131,-,73,41
COCCN(CCOC)c1nc(-c2ccc(Cl)cc2)nc2ccccc12,.,-,118.0,-,82.8,69.8
O=C(N/N=C\c1ccccc1)c1sccc1-n1cccc1,-,-,81.9,-,126.8,25.2
Cc1cc(C)nc(NC(=O)c2cc(-c3ccc4c(c3)OCO4)nc3ccccc23)c1,.,-,89,-,78,44
O=C(NNC(=O)c1sccc1-n1cccc1)c1ccc(Cl)cc1,-,-,89.6,-,100.0,27.8
CN(C)CCNC(=O)c1sc2nc(-c3ccccc3)cc(C(F)(F)F)c2c1N,.,-,90.9,-,100.2,10.8
O=C1COc2ccc(C(=O)COC(=O)c3sc4ccccc4c3Cl)cc2N1,-,-,-,-,.,.
O=C(O)/C=C/C(=O)N1Cc2cc3ccccc3nc2C1,.,-,-,-,.,.
CN(C)c1ccc(NC(=O)Nc2cccc(Cl)c2)cc1,-,-,-,-,.,.
CC(=O)Cc1cc(O)c2ccccc2c1OC(=O)c1ccccc1,-,-,93,-,98,16
c1cc(-c2cccs2)nc(-c2cccs2)c1,-,-,96.1,-,84.0,16.1
O=C1CN(C(=O)CNCc2ccccc2Cl)c2ccccc2N1,.,-,88,-,61,39
Cc1[nH]c2ccccc2c1N=Nc1c(C)n(C)n(-c2ccccc2)c1=O,-,-,-,-,.,.
O=C(Nc1cc([N+](=O)[O-])ccc1O)c1cccc([N+](=O)[O-])c1,.,-,-,-,.,.
Cc1nccc(-c2ccc(-n3cnc4ccccc43)cc2)n1,-,-,83.4,-,62.8,.
CC(C)(C(=O)N1CCC1(C)C(=O)NS(=O)(=O)c1ccc(Cl)s1)c1ccccc1 (stereo not drawn),.,-,.,-,.,.
CCOC(=O)c1cc(-c2ccc(OC)cc2)n(CCC(=O)NC2CCN(Cc3ccccc3)CC2)c1C,-,-,-,-,.,.
Cc1cccc(NC(=S)NCc2ccc3c(c2)OCO3)c1,-,-,-,-,.,.
O=C(Nc1ccc2c(c1)OCO2)c1c(Cl)nc2sccn12,-,-,114.2,-,154.2,53.3
Cc1cc2nn(-c3ccc(Cl)cc3)nc2cc1N,.,-,80.5,-,191.7,23.7
O=C(Nc1cccc(F)c1)c1ccc(Br)o1,-,-,120.3,-,67.2,20.0
SMILES,STAT3 activator,FXN GAA850 act,AHR activator,ABCB6 inh MLPCN,AHR act confirm,PXR counter
Cc1ccc(S(=O)(=O)/N=C2\C=C(Nc3cccc(C(=O)O)c3)C(=O)c3ccccc32)c(C)c1,.,-,-,-,.,.
C=CCSc1nnc2nc3[nH]c4c(C)cccc4c3nn12,-,-,105.4,-,142.7,37.6
COCCCNc1nc(-c2ccncc2)nc2ccccc12,-,-,87.8,-,102.9,55.5
COCCCNc1nc(-c2ccc(Cl)cc2)nc2ccccc12,.,-,98.0,-,91.2,29.7
COc1ncnc2c1ncn2CCCN1CCN(c2ccccn2)CC1,.,-,.,-,.,.
CCCS(=O)(=O)Nc1c(OC)ccc2c1c(C(=O)OCC)c(C)n2C,-,-,84.7,-,74.2,118.9
COC(=O)C1(C)Cc2cc(OC(C)=O)c(OC(C)=O)cc2N1 (stereo not drawn),.,.,-,.,.,.
COc1cccc(C(=O)Nc2c(C(N)=O)oc3ccccc23)c1,-,-,94.1,-,132.7,21.4
Cn1ncc(N=Cc2ccccc2)c1C(N)=O,-,-,-,-,.,.
CC(=O)c1cc(C)c(OC(=O)c2ccccc2)c(C)c1,.,-,.,-,.,.
Cc1nc2ccc(NC(=O)c3ccc(Cl)c(NC(=O)c4cccs4)c3)cc2s1,-,-,-,-,.,.
